Assay results from ChEMBL document CHEMBL1122469, “Synthesis of 1-(aminomethyl)-1,2,3,4-tetrahydroisoquinolines and their actions at adrenoceptors in vivo and in vitro” (J Med Chem, 1983).
The source made the active and inactive calls. The rule behind the calls is not given here.

Tests used:
[1] = target: T1, Adrenergic receptor beta (Homo sapiens, UniProt P08588+P07550+P13945); experiment: Beta adrenergic receptor agonist activity in reserpine pre-treated guinea pig, isolated, spontaneously beating, right atrial preparation; assay type: functional, tissue-based; settings: Cavia porcellus; Cardiac atrium; target entry is the homologue from another species
Outline: (§1)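 Guinea pigs given reserpine 5 mg/kg i.p., atria removed 18–24 h later and tested with tyramine 17 µmol/L beforehand. Spontaneously beating right atria in Krebs–Henseleit under 0.02 N tension, rate recorded. Cumulative isoproterenol curves (second used, corrected) and one test curve at 30-min intervals. Ratio = molar concentration at 50% own maximum ÷ isoproterenol equivalent, same experiment.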

[2] = target: T1, Adrenergic receptor beta; experiment: Beta adrenergic receptor agonist activity a in guinea pig, isolated, carbachol-contracted tracheal preparations; assay type: functional; settings: Cavia porcellus; target entry is the homologue from another species
Outline: (§2)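 Guinea pigs (300–400 g, either sex) killed by cervical dislocation. Trachea mounted in a 10-mL bath of Krebs–Henseleit under 0.02 N resting tension. Tone raised submaximally with carbachol 10 µmol/L, and relaxation recorded. Cumulative test-compound curves went up to 100 µg/mL, referenced to isoproterenol (=1). Where no maximum was reached, values reflect the 100 µg/mL response. Ratios were taken at 15% of isoproterenol maximum.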

[3] = target: T1, Adrenergic receptor beta; experiment: Beta adrenergic receptor antagonistic activity in reserpine pre-treated guinea pig, isolated, spontaneously beating, right atrial preparation; NA = No antagonism of isoproterenol responses up to 2.2 x 10E-8 mol/L; assay type: functional, tissue-based; settings: Cavia porcellus; Cardiac atrium; target entry is the homologue from another species
Outline: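 Guinea pigs given reserpine 5 mg/kg i.p. 18–24 h before tissue removal, then checked with tyramine 17 µmol/L. Spontaneously beating right atrium held in Krebs–Henseleit at 0.02 N tension, with rate read by tachograph. Isoproterenol cumulative curves were run before and 15 min after adding the test drug, then repeated after washing at higher drug concentration. pA2 was determined by the Arunlakshana–Schild method.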

[4] = target: T1, Adrenergic receptor beta; experiment: Beta adrenergic receptor agonist activity in guinea pig, isolated, carbachol-contracted tracheal preparations; assay type: functional; settings: Cavia porcellus; target entry is the homologue from another species; outline: as §2
[5] = Ratio of compound Emax(50) to that of isoproterenol Emax(50) in reserpine-pretreated, guinea pig, isolated, spontaneously beating, right atrial preparation; Expressed as drug Emax(50)/Iso Emax(50) mean; assay type: functional, Cardiac atrium; outline: as §1
[6] = Ratio of compound Emax(50) to that of isoproterenol Emax(50) in guinea pig, isolated, spontaneously beating, right atrial preparation; Expressed as drug Emax(50)/Iso Emax(50) mean; assay type: functional, Cardiac atrium
Outline: (§3)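 Right atria from guinea pigs (300–400 g, either sex) killed by cervical dislocation, in 10-mL Krebs–Henseleit baths under 0.02 N tension, spontaneously beating; rate read by tachograph. Two cumulative isoproterenol curves, then one test-compound curve, 30-min intervals, three washes after each. The second isoproterenol curve was the reference, with a desensitization correction (factor 1.2). Intrinsic activity relative to isoproterenol = 1. Ratio = molar EC50 of drug ÷ molar EC50 of isoproterenol, same experiment.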

[7] = target: T1, Adrenergic receptor beta; experiment: Beta adrenergic receptor agonist activity in guinea pig, isolated, spontaneously beating, right atrial preparation; assay type: functional, tissue-based; settings: Cavia porcellus; Cardiac atrium; target entry is the homologue from another species; outline: as §3
[8] = target: T1, Adrenergic receptor beta; experiment: Beta adrenergic receptor antagonistic activity in guinea pig, isolated, carbachol-contracted tracheal preparations; NA = No antagonism of isoproterenol responses up to 2.2 x 10E-8 mol/L; assay type: functional; settings: Cavia porcellus; target entry is the homologue from another species
[9] = target: T1, Adrenergic receptor beta; experiment: Beta adrenergic receptor antagonistic activity in reserpine pre-treated guinea pig, isolated, spontaneously beating, right atrial preparation; assay type: functional, tissue-based, Cavia porcellus, Cardiac atrium; settings: target entry is the homologue from another species
[10] = target: T1, Adrenergic receptor beta; experiment: Beta adrenergic receptor agonist activity at compound concentration of 100 ug/mL in guinea pig, isolated, carbachol-contracted tracheal preparations; assay type: functional; settings: Cavia porcellus; target entry is the homologue from another species
[11] = test system: Felis catus; experiment: Activity ratio of molar concentration to molar concentration of isoproterenol in HR in choralose anaesthetized cats; assay type: functional
Outline: (§4)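 Chloralose (80 mg/kg) plus sodium phenobarbitone (6 mg/kg) i.p.-anesthetized, bilaterally vagotomized cats (2.3–3.6 kg, either sex), spontaneously breathing via tracheal cannula. Brachial vein injection in 0.9% NaCl. Carotid blood pressure and pulse-triggered heart rate recorded. Concurrent cumulative dose–response curves followed isoproterenol. Ratio = molar dose giving 50% of own maximum ÷ isoproterenol molar dose giving 50% of its maximum, same animal.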

[12] = target: T1, Adrenergic receptor beta; experiment: Beta adrenergic receptor antagonistic activity in guinea pig, isolated, carbachol-contracted tracheal preparations; assay type: functional, Cavia porcellus; settings: target entry is the homologue from another species
Outline: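 Guinea pig trachea contracted with carbachol 10 µmol/L, 0.02 N resting tension, Krebs–Henseleit bath. Isoproterenol relaxation curves before and 15 min after antagonist, repeated at higher concentrations after washing. pA2 and slope from Schild plot (Arunlakshana–Schild). Slope difference from 1.0 tested by Student's t test.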

[13] = test system: Felis catus; experiment: Activity ratio of molar concentration to molar concentration of isoproterenol in DBP in choralose anaesthetized cats; assay type: functional; outline: as §4

Row | Intrinsic activity [1] | pD2 [1] | Intrinsic activity [7] | pD2 [7] | pA2 [9] | Intrinsic activity [10] | pD2 [10] | pA2 [12] | SMILES | Intrinsic activity [2] | pA2 [3] | pD2 [4] | Ratio [5] | Ratio [6] | pA2 [8] | Activity ratio [11] | Activity ratio [13]
1 | 0.29 | 5.23 | 0.14 | 5.1 | 4.68 | 0.18 | 3.51 | 5.76 | CC(C)(C)NCC1NCCc2cc(O)c(O)cc21 (centres undefined) | – | – | – | 3600 | 2100 | – | 900 | –
2 | 0.53 | 4.22 | 0.7 | 4.49 | 4.63 | 0.2 | 3.44 | 4.66 | NCC1NCCc2cc(O)c(O)cc21 (centres undefined) | – | – | – | 32600 | 8800 | – | 12700 | –
3 | 0.59 | 5.18 | 0.42 | 5.05 | 4.84 | 0.06 | 3.49 | 5.05 | CC(C)NCC1NCCc2cc(O)c(O)cc21 (centres undefined) | – | – | – | 4400 | 2700 | – | 1700 | 2200

Row | SMILES | Intrinsic activity [1] | pD2 [1] | Intrinsic activity [7] | pD2 [7] | pA2 [9] | Intrinsic activity [10] | pD2 [10] | pA2 [12] | Intrinsic activity [2] | pA2 [3] | pD2 [4] | Ratio [5] | Ratio [6] | pA2 [8] | Activity ratio [11] | Activity ratio [13]
4 | Oc1ccc(CC2NCCc3cc(O)c(O)cc32)cc1O (centres undefined) | 0.95 | 7.05 | 0.94 | 6.96 | – | – | – | – | 0.62 | inactive | 6.45 | 38 | 26 | inactive | – | –
